According to ChEMBL document CHEMBL2150980 (Eur J Med Chem, 2012):

Experiments:
[1] = target: T1, Alpha-1A adrenergic receptor (Cavia porcellus) (UniProt Q9WU25); experiment: Inverse agonist activity at alpha1A adrenoceptor in guinea pig thoracic aorta assessed as inhibition of ca2+-induced IRT at 10 nM after 30 mins; assay type: functional, tissue-based
T1 sequence (whole entry): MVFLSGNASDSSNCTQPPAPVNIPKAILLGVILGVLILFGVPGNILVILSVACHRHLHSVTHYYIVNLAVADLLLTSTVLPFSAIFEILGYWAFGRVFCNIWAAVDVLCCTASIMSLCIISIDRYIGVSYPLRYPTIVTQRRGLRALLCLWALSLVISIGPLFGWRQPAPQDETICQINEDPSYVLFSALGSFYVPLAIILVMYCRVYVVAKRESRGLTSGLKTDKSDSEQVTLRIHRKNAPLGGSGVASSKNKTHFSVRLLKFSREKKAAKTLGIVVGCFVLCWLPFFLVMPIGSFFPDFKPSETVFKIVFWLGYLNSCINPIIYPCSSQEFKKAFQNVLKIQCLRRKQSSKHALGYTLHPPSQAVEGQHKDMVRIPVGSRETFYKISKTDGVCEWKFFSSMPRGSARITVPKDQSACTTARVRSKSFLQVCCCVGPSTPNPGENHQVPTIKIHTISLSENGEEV
Method in brief: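 Tissue in Krebs equilibrated 1 h at 1 g, then given a single (−)-noradrenaline dose. Washed 1 h in Ca2+-free Krebs with 0.1 mM EDTA, with agonist reapplied until no contraction (internal Ca2+ stores depleted). Antagonist 10 nM for 30 min, then Ca2+ 1.8 mM added. Result is % decrease versus IRT without any agent; mean ± SE, 4–7 experiments.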

[2] = target: T2, Alpha-1A adrenergic receptor (Rattus norvegicus, UniProt P43140); experiment: Antagonist activity at alpha1A adrenoceptor in Sprague-Dawley rat prostate assessed as inhibition of noradrenaline-induced contractions after 30 mins; assay type: functional, tissue-based, Prostate gland; settings: read-out: pA2 (converted)
T2 sequence (P43140 whole entry): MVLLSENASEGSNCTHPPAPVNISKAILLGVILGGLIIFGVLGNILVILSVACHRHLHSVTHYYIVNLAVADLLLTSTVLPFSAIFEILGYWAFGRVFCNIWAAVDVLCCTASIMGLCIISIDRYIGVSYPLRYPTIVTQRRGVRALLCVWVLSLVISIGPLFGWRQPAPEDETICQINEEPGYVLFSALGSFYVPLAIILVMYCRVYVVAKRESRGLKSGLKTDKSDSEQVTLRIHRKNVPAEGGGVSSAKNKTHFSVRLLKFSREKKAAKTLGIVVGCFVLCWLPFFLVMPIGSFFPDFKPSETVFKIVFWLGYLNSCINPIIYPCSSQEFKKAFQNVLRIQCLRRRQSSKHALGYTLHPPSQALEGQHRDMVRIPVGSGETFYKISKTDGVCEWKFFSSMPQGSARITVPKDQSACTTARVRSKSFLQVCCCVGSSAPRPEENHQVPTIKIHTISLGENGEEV
Method in brief: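 Rat (200–250 g) prostatic strips, 8–10 mm × 1–2 mm, held at 2 g resting tension in modified Krebs (NaCl 118.0, KCl 4.7, CaCl2 2.5, MgSO4 1.18, NaHCO3 25.0, KH2PO4 1.18, glucose 5.5 mM).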

| Compound | inhibition [1] [%] | Kb [2] [nM] |
| --- | --- | --- |
| COc1cccc(OC)c1OCCNC[C@H]1COc2cccc(OC)c2O1.Cl | 60 | 2.82 |
| COc1cccc(OC)c1OCCNC[C@H]1COc2cccc(Cl)c2O1.Cl | 80 | 0.912 |
| COc1cccc(OC)c1OCCNC[C@H]1COc2c(OC)cccc2O1.Cl | 79 | 39.8 |

The remaining lines, values ahead:

| inhibition [1] [%] | Kb [2] [nM] | Compound |
| --- | --- | --- |
| 100 | 50.1 | COc1cccc(OC)c1OCCNC[C@H]1COc2cccc(O)c2O1.Cl |
| 100 | 1.2 | COc1cccc(OC)c1OCCNC[C@H]1COc2cccc(F)c2O1.Cl |
